The values below come from ChEMBL document CHEMBL5653631, “A Potent and Selective ULK1 Inhibitor Suppresses Autophagy and Sensitizes Cancer Cells to Nutrient Stress” (iScience, 2018).

Assay [1] deals with Dual specificity protein kinase CLK2 (Homo sapiens) (UniProt P49760). Nature of the assay: Inhibition of human recombinant CLK2 at 40 nM in presence of ATP by radiometric assay relative to control.
In assay [2] the target is Calcium/calmodulin-dependent protein kinase kinase 1 (Homo sapiens) (UniProt Q8N5S9). Nature of the assay: Inhibition of human recombinant CaMKK1 at 40 nM in presence of ATP by radiometric assay relative to control.
The target in assay [3] is Protein kinase C iota type (Homo sapiens) (UniProt P41743). In words: Inhibition of human recombinant PKCi at 40 nM related to control ULK1.
For assay [4], the target named is Death-associated protein kinase 3 (Homo sapiens) (UniProt O43293). Nature of the assay: Inhibition of human recombinant DAPK3 at 40 nM related to control ULK1.
Sequence of Death-associated protein kinase 3 (Homo sapiens) (O43293 whole entry, looked up): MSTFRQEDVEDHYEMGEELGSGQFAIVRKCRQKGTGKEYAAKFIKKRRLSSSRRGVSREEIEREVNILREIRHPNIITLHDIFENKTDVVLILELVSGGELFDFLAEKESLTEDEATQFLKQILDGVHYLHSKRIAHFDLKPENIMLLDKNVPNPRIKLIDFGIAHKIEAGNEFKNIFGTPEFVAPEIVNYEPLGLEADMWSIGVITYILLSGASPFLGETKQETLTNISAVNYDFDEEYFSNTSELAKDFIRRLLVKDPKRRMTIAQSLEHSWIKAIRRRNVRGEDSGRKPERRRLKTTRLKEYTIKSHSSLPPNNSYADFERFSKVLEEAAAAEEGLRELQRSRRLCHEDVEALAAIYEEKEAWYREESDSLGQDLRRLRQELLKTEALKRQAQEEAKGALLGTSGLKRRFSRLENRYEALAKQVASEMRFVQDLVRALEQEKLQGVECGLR
For assay [5], the target named is Dual specificity protein kinase CLK1 (Homo sapiens) (UniProt P49759). In words: Inhibition of human recombinant CLK1 at 40 nM related to control ULK1.
In assay [6] the target is Serine/threonine-protein kinase 24 (Homo sapiens) (UniProt Q9Y6E0). In words: Inhibition of human recombinant MST3 at 500 nM in presence of ATP by radiometric assay relative to control.
Sequence of Serine/threonine-protein kinase 24 (Homo sapiens) (Q9Y6E0 whole entry, looked up): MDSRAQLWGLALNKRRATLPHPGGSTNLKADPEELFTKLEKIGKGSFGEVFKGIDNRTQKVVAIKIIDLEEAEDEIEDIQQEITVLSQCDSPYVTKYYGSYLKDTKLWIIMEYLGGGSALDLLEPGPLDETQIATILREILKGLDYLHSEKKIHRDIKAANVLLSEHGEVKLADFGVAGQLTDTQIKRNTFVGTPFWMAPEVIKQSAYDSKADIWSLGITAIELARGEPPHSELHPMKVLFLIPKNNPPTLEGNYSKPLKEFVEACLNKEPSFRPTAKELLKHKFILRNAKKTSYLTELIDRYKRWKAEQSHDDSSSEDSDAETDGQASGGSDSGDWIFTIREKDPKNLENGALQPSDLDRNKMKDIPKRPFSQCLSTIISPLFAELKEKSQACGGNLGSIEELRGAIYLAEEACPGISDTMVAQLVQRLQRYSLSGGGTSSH
Assay [7] is filed under the species Homo sapiens. In words: Inhibition of human recombinant CK1d at 500 nM related to control ULK1.
Assay [8] deals with Serine/threonine-protein kinase PAK 1 (Homo sapiens) (UniProt Q13153). Nature of the assay: Inhibition of human recombinant PAK1 at 500 nM in presence of ATP by radiometric assay relative to control.
Sequence of Serine/threonine-protein kinase PAK 1 (Homo sapiens) (Q13153 whole entry, looked up): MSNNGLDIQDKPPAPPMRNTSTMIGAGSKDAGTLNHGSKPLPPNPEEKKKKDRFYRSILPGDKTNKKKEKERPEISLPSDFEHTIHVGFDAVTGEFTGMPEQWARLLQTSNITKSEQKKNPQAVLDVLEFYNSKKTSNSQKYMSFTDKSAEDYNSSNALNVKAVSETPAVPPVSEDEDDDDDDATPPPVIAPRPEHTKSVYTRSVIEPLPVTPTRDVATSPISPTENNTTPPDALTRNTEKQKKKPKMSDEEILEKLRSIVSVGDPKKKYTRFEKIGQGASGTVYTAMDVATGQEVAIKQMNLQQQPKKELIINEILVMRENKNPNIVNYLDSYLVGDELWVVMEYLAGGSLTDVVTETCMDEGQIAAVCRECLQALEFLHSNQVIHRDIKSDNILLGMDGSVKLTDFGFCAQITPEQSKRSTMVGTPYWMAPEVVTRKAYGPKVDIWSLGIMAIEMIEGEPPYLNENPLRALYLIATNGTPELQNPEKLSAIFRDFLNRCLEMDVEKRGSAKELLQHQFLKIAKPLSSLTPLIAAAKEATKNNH
The target of assay [9] is eIF-2-alpha kinase GCN2 (Homo sapiens) (UniProt Q9P2K8). In words: Inhibition of human recombinant GCN2 at 500 nM in presence of ATP by radiometric assay relative to control.
Sequence of eIF-2-alpha kinase GCN2 (Homo sapiens) (Q9P2K8 whole entry): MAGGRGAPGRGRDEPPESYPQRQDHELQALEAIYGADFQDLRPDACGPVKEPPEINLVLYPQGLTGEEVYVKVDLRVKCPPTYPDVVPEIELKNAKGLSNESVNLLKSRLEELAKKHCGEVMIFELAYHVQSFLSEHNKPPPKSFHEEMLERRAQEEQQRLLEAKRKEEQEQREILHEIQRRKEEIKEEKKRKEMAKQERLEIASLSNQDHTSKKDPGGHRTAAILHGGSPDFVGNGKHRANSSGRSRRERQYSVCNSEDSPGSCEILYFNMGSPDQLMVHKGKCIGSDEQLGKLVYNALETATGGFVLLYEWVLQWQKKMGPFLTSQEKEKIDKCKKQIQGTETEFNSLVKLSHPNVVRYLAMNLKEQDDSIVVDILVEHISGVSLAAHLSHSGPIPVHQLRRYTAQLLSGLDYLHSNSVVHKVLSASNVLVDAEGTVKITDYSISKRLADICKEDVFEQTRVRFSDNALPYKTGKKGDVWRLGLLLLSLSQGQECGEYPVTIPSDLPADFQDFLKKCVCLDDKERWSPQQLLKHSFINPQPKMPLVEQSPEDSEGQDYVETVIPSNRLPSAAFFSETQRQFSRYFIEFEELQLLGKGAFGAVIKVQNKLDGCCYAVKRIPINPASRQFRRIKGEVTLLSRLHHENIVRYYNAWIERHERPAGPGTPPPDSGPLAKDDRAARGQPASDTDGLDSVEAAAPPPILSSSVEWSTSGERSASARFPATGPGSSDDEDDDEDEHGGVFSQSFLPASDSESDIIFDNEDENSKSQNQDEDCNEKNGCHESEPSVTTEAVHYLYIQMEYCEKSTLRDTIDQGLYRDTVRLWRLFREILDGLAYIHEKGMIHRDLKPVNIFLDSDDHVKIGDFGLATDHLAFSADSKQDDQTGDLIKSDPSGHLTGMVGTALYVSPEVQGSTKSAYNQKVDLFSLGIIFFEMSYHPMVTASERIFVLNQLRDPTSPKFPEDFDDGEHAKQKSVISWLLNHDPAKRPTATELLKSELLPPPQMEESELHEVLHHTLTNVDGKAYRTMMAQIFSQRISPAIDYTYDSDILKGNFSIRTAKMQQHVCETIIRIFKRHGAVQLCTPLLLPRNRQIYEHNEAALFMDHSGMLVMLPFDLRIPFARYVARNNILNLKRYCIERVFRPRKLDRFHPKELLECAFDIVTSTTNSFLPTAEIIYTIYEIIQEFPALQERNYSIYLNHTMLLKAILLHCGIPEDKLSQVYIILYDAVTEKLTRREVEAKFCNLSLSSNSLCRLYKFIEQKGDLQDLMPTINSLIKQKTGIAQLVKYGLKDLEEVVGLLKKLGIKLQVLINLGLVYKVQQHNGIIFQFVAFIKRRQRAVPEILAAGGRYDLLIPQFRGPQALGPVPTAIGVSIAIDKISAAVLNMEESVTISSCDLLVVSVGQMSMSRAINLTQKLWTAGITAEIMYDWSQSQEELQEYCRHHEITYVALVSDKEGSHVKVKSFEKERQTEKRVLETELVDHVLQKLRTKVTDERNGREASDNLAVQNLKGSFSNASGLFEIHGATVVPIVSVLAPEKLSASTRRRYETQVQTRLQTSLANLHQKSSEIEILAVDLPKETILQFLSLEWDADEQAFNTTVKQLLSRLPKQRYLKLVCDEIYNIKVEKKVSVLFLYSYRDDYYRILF
Assay [10] addresses Fibroblast growth factor receptor 3 (Homo sapiens) (UniProt P22607). Nature of the assay: Inhibition of human recombinant FGFR3 at 500 nM in presence of ATP by radiometric assay relative to control.
The target in assay [11] is Tyrosine-protein kinase receptor UFO (Homo sapiens) (UniProt P30530). In words: Inhibition of human recombinant AXL at 500 nM in presence of ATP by radiometric assay relative to control. The gist of the method:
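Panel of 327 recombinant human kinases, each assayed in vitro by radiometric activity assay in duplicate at a single inhibitor concentration per compound, chosen with reference to its ULK1 inhibition. Activity remaining was expressed as percent of vehicle control, and percent inhibition was calculated as 100 minus percent activity remaining.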

The target of assay [12] is T1, Mitogen-activated protein kinase 12 (Homo sapiens) (UniProt P53778).
T1 sequence (whole entry): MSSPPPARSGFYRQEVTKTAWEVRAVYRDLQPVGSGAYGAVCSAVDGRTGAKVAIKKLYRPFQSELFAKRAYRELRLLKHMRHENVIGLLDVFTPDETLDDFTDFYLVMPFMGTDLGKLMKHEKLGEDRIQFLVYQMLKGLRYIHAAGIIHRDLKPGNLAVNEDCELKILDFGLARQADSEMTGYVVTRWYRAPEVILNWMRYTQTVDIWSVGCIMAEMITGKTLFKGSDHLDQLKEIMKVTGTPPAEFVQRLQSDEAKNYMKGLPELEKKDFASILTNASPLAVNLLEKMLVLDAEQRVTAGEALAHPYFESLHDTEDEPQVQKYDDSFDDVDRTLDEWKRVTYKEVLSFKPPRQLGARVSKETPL
Nature of the assay: Inhibition of human recombinant p38gamma at 15 nM in presence of ATP by radiometric assay relative to control.

Assay [13] has as its target Cyclin-dependent kinase 1 (Homo sapiens) (UniProt P06493). Nature of the assay: Inhibition of human recombinant CDC2 at 15 nM in presence of ATP by radiometric assay relative to control.
Assay [14] deals with T2, SNF-related serine/threonine-protein kinase (Homo sapiens) (UniProt Q9NRH2).
T2 sequence (whole entry): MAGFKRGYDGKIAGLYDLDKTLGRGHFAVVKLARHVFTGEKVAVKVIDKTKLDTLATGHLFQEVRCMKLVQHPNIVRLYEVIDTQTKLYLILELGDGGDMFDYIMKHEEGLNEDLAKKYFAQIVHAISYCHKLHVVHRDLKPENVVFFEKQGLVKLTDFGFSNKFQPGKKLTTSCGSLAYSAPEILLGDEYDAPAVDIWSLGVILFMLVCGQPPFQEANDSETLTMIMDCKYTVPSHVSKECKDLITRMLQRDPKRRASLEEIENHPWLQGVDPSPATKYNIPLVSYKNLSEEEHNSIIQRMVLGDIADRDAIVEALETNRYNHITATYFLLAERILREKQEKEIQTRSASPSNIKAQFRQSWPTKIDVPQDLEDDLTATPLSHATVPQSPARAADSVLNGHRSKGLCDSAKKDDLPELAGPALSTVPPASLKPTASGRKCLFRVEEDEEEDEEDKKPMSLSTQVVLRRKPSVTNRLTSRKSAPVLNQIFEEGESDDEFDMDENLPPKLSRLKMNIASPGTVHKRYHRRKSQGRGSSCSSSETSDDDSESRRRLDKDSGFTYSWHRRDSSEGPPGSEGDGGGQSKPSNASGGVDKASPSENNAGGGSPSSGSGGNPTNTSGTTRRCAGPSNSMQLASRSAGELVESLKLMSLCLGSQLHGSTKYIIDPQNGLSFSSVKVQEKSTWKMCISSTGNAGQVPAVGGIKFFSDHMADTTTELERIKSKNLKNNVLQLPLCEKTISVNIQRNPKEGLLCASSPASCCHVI
Nature of the assay: Inhibition of human recombinant SNRK at 15 nM related to control ULK1.

Assay [15] deals with Insulin receptor-related protein (Homo sapiens) (UniProt P14616). In words: Inhibition of human recombinant IRR at 15 nM related to control ULK1.
The species named for assay [16] is Homo sapiens. In words: Inhibition of human recombinant CK1d at 15 nM in presence of ATP by radiometric assay relative to control.
For assay [17], the target named is T3, Serine/threonine-protein kinase Nek2 (Homo sapiens) (UniProt P51955).
T3 sequence (whole entry): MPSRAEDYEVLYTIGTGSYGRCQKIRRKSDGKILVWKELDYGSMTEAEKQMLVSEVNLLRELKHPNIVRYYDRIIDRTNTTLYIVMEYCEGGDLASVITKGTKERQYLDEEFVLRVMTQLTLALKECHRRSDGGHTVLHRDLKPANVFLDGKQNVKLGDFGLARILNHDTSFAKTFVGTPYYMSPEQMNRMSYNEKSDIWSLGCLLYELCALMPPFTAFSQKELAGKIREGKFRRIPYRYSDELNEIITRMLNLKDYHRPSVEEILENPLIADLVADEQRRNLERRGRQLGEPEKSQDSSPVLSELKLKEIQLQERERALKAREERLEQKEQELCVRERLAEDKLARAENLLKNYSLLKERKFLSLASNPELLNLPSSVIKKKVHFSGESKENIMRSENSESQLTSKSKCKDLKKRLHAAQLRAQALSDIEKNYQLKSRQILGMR
In words: Inhibition of human recombinant NEK2 at 15 nM related to control ULK1.

The target of assay [18] is Homeodomain-interacting protein kinase 2 (Homo sapiens) (UniProt Q9H2X6). In words: Inhibition of human recombinant HIPK2 at 15 nM related to control ULK1.
Sequence of Homeodomain-interacting protein kinase 2 (Homo sapiens) (Q9H2X6 whole entry, looked up): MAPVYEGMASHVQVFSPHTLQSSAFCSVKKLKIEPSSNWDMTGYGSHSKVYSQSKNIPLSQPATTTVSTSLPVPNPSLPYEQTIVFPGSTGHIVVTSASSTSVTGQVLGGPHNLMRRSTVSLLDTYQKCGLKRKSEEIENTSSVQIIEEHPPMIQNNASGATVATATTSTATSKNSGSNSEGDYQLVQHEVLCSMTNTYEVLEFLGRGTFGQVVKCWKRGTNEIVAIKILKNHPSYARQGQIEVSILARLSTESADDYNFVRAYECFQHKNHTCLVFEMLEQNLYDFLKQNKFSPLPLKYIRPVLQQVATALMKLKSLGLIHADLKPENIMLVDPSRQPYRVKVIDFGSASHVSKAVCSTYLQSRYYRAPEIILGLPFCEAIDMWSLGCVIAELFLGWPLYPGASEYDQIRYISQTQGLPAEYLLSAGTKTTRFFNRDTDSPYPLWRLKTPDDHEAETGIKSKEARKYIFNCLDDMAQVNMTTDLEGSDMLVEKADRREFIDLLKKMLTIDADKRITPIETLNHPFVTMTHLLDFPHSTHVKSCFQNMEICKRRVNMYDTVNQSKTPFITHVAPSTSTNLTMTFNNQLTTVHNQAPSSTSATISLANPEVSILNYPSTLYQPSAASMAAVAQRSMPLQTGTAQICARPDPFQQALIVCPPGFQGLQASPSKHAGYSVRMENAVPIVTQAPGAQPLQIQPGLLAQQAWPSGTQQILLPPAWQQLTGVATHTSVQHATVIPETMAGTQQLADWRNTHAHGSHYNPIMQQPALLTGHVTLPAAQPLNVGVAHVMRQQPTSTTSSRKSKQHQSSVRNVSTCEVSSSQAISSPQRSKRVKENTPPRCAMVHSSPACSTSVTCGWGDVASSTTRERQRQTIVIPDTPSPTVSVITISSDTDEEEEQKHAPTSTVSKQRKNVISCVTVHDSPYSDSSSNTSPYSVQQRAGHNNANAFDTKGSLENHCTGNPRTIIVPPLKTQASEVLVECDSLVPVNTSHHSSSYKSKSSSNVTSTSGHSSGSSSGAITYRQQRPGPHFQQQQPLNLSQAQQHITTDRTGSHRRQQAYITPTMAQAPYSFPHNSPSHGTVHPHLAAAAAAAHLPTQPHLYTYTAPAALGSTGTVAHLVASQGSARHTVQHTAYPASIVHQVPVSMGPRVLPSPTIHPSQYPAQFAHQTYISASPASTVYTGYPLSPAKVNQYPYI

As usually defined, the inhibition is the share of the control response that was lost under treatment.

Sequence of Fibroblast growth factor receptor 3 (Homo sapiens) (P22607 23-806 limits assumed): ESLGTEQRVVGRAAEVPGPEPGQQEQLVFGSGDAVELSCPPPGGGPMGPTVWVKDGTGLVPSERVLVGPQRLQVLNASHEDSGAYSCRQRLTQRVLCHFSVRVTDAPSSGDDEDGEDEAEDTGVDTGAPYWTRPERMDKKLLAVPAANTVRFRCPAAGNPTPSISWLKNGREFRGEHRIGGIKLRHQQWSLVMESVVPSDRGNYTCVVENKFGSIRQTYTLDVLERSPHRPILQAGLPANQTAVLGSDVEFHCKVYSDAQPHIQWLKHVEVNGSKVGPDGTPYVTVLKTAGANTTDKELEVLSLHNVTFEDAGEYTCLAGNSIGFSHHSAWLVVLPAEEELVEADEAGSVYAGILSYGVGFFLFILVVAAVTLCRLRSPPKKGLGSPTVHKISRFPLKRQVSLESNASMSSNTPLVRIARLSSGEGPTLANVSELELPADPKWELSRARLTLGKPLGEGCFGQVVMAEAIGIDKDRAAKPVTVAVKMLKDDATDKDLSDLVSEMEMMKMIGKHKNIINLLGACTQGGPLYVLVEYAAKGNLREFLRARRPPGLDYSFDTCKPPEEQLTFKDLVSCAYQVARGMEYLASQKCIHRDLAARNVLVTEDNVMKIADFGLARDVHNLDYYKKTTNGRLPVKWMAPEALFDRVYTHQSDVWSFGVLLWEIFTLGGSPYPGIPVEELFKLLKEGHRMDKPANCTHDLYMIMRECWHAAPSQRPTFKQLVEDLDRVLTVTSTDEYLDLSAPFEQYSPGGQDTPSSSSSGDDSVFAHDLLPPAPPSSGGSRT

In the case of `O=C(N[C@@H](C1CC1)C(F)(F)F)c1cc(-c2cnn3cc(-c4ccc(F)cc4)cnc23)cs1`, the inhibition in assay [1] is 19%; in [2], 0%. In addition, the fold change (FC) in [3] was determined as 0; in assay [4], 0.11; in assay [5] it was 0.47.
Turning to `CNC(=O)c1ccccc1Oc1nc(Nc2cc(OC)c(OC)c(OC)c2)ncc1Br`, the inhibition in [6] came out at 58%; in assay [8], 20%; in assay [9] it was 2%; in assay [10] it was 42%; in [11], 5%. Also, in the assay filed under Homo sapiens [7], the fold change (FC) worked out at 0.14.
In the case of `CC(C)[C@H](NC(=O)c1cc(-c2cnn3cc(-c4ccc(OCCN5CCCCC5)cc4)cnc23)cs1)C(F)(F)F`, the figures for the inhibition (in [12]; in assay [13]; in the assay listed under Homo sapiens [16]) were 5%, 24% and 3%, respectively. Further, the fold change (FC) turned out to be 0.09 in [14], 0.02 in [15], 0.14 in [17] and 0.03 in assay [18].
